In ChEMBL document CHEMBL1143291, “Synthesis and structure-activity relationships of novel, substituted 5,6-dihydrodibenzo[a,g]quinolizinium P2X7 antagonists” (Bioorg Med Chem Lett, 2009):
Active and inactive are the calls of the source. The rule behind the calls is not given here.

Tests used:
[1] = molecular target: T1, P2X purinoceptor 7 (Homo sapiens, UniProt Q99572); assay: Antagonist activity at human P2X7 receptor expressed in HEK293 cells assessed as inhibition of BzATP-induced fluorescent ethidium accumulation; type: functional, cell-based
T1 sequence (Q99572 whole entry): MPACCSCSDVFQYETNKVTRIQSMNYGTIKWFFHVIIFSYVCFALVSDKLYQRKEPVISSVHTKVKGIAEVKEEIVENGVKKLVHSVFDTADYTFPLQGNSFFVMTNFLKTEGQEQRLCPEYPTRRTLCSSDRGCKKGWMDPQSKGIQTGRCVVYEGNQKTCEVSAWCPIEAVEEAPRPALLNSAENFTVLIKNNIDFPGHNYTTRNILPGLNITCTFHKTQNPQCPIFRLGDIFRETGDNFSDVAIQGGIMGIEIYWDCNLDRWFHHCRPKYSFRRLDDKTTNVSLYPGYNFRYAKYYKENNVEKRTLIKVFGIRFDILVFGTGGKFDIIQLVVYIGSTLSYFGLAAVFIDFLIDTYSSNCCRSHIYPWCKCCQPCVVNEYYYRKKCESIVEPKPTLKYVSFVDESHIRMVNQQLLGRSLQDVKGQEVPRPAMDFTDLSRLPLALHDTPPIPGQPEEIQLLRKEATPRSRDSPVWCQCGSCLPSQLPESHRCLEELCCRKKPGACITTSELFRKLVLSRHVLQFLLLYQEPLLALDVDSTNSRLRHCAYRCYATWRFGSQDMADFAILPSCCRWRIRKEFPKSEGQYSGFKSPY
Outline: (§1)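 Adherent HEK293 cells stably transfected with human P2X7 cDNA were preincubated 30 min with compound. They were then resuspended at 2.5 × 10^6 cells/ml in 20 mM HEPES pH 7.4 with 140 mM KCl, 5 mM glucose, 1 mM EDTA and 0.1 mM ethidium bromide. BzATP was added to 1 mM for 120 min at 37 °C. Ethidium uptake was read by fluorescence (ex 530/20, em 590/20 nm).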

[2] = test system: THP-1; assay: Inhibition of Bz-ATP-induced IL1-beta release in LPS/IFN-gamma-differentiated human THP1 cells at 1 uM by ELISA; type: functional
Outline: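 THP-1 cells were differentiated for 3 h with 25 ng/ml LPS plus 10 ng/ml IFNγ. They were preincubated 30 min with 1 µM compound, then stimulated with 1 mM BzATP for 30 min. Supernatants were collected by centrifugation (1000 rpm, 5 min) and mature human IL-1β was measured by ELISA. Results are mean ± SD percent inhibition, n = 3.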

[3] = test system: THP-1; assay: Inhibition of Bz-ATP-induced IL1-beta release in LPS/IFN-gamma-differentiated human THP1 cells by ELISA; type: functional, cell-based
Outline: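 Full concentration–response curves used THP-1 cells differentiated for 3 h with 25 ng/ml LPS and 10 ng/ml IFNγ. Cells were preincubated 30 min with compound, then stimulated 30 min with 1 mM BzATP. Mature IL-1β in the centrifuged supernatant was quantified by ELISA.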

[4] = molecular target: T2, P2X purinoceptor 7 (Homo sapiens) (UniProt Q99572); assay: Antagonist activity at human P2X7 receptor expressed in HEK293 cells assessed as inhibition of BzATP-induced fluorescent ethidium accumulation at 8 uM; type: functional, cell-based; outline: as §1
T2 sequence (whole entry): T1 sequence (Q99572 whole entry)

Row | Structure (SMILES) | IC50 [1] [nM] | inhibition at 1 µM [2] [%] | other results
1 | CCc1c2[n+](cc3c(OCc4ccccc4C)c(OC)ccc13)CCc1cc(OC)c(OC)cc1-2 | 5020 |  | Activity [2]: inactive
2 | CCc1c2[n+](cc3c(OCc4cc(OC)c(OC)cc4[N+](=O)[O-])c(OC)ccc13)CCc1cc(OC)c(OC)cc1-2 | 170 | 83 | IC50 [3]: 175 nM
3 | CCc1c2[n+](cc3c(OC)c(OC)ccc13)CCc1cc3c(cc1-2)OCO3 | 350 | 73 | 
4 | CCc1c2[n+](cc3c(OCc4cccc([N+](=O)[O-])c4C)c(OC)ccc13)CCc1cc(OC)c(OC)cc1-2 | 5400 |  | 
5 | CCc1c2[n+](cc3c(OCc4ccc(-c5ccccc5)cc4)c(OC)ccc13)CCc1cc(OC)c(OC)cc1-2 | 3220 |  | Activity [2]: inactive
6 | CCCc1c2[n+](cc3c(OC)c(OC)ccc13)CCc1cc(OC)c(OC)cc1-2 | 500 |  | 
7 | CCc1c2[n+](cc3c(OCc4ccc(Br)cc4)c(OC)ccc13)CCc1cc(OC)c(OC)cc1-2 | 2600 | 5 | 
8 | COc1cc(Cc2c3[n+](cc4c(OC)c(OC)ccc24)CCc2cc4c(cc2-3)OCO4)cc(OC)c1 | 260 | 39 | 
9 | COc1ccc2cc3[n+](cc2c1OC)CCc1cc2c(cc1-3)OCO2 |  |  | inhibition [4]: 7.03%
10 | CC[C@@H]1c2ccc(OC)c(OC)c2CN2CCc3cc4c(cc3[C@H]12)OCO4 (racemic) | 560 | 34 | 
11 | CCc1c2[n+](cc3c(OCc4ccccc4C(F)(F)F)c(OC)ccc13)CCc1cc(OC)c(OC)cc1-2 | 2560 | 13 | 
12 | COc1ccc2c(c[n+](C)c3c4cc5c(cc4ccc23)OCO5)c1OC |  |  | Activity [2]: inactive
13 | CCc1c2[n+](cc3c(OCc4cccc(Cl)c4)c(OC)ccc13)CCc1cc(OC)c(OC)cc1-2 | 2660 | 7 | 
14 | CN([C@@H](Cc1ccc(OS(=O)(=O)c2cccc3cnccc23)cc1)C(=O)N1CCN(c2ccccc2)CC1)S(=O)(=O)c1cccc2cnccc12 | 340 | 79 | IC50 [3]: 81 nM
15 | CCc1c2[n+](cc3c(OCc4cc([N+](=O)[O-])ccc4OC)c(OC)ccc13)CCc1cc(OC)c(OC)cc1-2 | 420 | 42 | 
16 | CCc1c2[n+](cc3c(OCc4ccc(OCc5ccccc5)cc4)c(OC)ccc13)CCc1cc(OC)c(OC)cc1-2 | 2810 |  | Activity [2]: inactive
17 | C=CCc1c2[n+](cc3c(OC)c(OC)ccc13)CCc1cc3c(cc1-2)OCO3 | 440 | 71 | 
18 | CCc1c2[n+](cc3c(OCc4ccc(Cl)nc4)c(OC)ccc13)CCc1cc(OC)c(OC)cc1-2 | 4410 | 33 | 
19 | CCc1c2[n+](cc3c(OCc4cc(C)ccc4[N+](=O)[O-])c(OC)ccc13)CCc1cc(OC)c(OC)cc1-2 | 730 | 40 | 
20 | COc1cc2c(cc1OC)-c1c(CC3CCCCC3)c3ccc(OC)c(OC)c3c[n+]1CC2 | 1120 | 17 | 
21 | CCc1c2[n+](cc3c(OCc4ccc(C(C)(C)C)cc4)c(OC)ccc13)CCc1cc(OC)c(OC)cc1-2 | 1260 | 33 | 
22 | COc1cc2c(cc1OC)-c1cc3ccc(OC)c(OC)c3c[n+]1CC2 |  |  | Activity [4]: inactive
23 | CCCC(I)c1c2[n+](cc3c(OC)c(OC)ccc13)CCc1cc3c(cc1-2)OCO3 (centres undefined) | 420 | 54 | 
24 | CCc1c2[n+](cc3c(OCc4ccc(F)cc4C(F)(F)F)c(OC)ccc13)CCc1cc(OC)c(OC)cc1-2 | 820 | 13 | 
25 | CCc1c2[n+](cc3c(OCc4cc(C)ccc4C)c(OC)ccc13)CCc1cc(OC)c(OC)cc1-2 | 1530 | 8 | 
26 | COc1ccc2c(Cc3c(F)cccc3Cl)c3[n+](cc2c1OC)CCc1cc2c(cc1-3)OCO2 | 400 | 50 | 
